The values that follow come from ChEMBL document CHEMBL5150073, “Photocaged DNA-Binding Photosensitizer Enables Photocontrol of Nuclear Entry for Dual-Targeted Photodynamic Therapy” (J Med Chem, 2022).

The nature of series [1]: Drug uptake in human MCF7 cells cultured as […] spheroids assessed as increase in green fluorescence in nuclear background at 10 uM incubated overnight under dark condition by DAPI filter based fluorescence analysis. In kind it is ADME, cell-based. As to conditions: mcf7, 10 µM.
The subject of series [2] is MCF7. As to the kind of experiment: Induction of ROS production in human MCF7 cells at 2 uM incubated for 1 hr in dark followed by irradiation with 480 nm 2.3 J/cm^2 light for 15 mins with 8 J/cm^2 UV irradiation for 5 mins by DCFH2-DA probe based analysis. The conditions noted are these: time 80.0 min. Type of series: functional, cell-based. A digest of the protocol: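 MCF7 cells incubated with compound (2 μM) 1 h in the dark, washed, loaded with 10 μM DCFH2DA for 30 min, washed. DCF green fluorescence imaged after 480 nm illumination (15 min, 2.3 J cm⁻²), then after added 365 nm UV (5 min, 8.0 J cm⁻²). Mean fluorescence intensity quantified.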

Series [3] has as its system MCF7. As to the kind of experiment: Photorelease activity in human MCF7 cells assessed as 3-bromo-2-(4-carbamimidoylphenyl)-1H-indole-6-carboxamidine release by measuring bright cyan fluorescence in nucleus at 3 uM incubated for 1 hr followed by illumination with 1.6 J/cm^2 for 10 mins by DAPI filter based analysis. The conditions noted are these: mcf7, 1.167 h, time 70 min. Type of series: ADME, cell-based. In outline: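 MCF7 cells given compound (3 μM) for 1 h, washed once with PBS, imaged. DAPI filter set (ex 350–405, em 415–470 nm) used for Br-DAPI cyan signal; EGFP filter set (ex 450–495, em 500–550 nm) used for WinterGreen green signal. Cells imaged dark, then after 480 nm illumination (10 min, 1.6 J cm⁻²).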

The nature of series [4]: Photorelease ability in PBS at pH 7.4 assessed as 3-bromo-2-(4-carbamimidoylphenyl)-1H-indole-6-carboxamidine release by measuring change in emission spectra at 1 uM incubated in presence of CT-DNA and irradiated with 3.1 J/cm^2 mercury lamp light for 20 mins. In kind it is functional.
The nature of series [5]: Induction of ROS production in PBS at pH 7.4 at 1 uM irradiated with 480 nm 2.3 J/cm^2 light for 15 mins with 2-photon irradiation by DCFH2-DA probe based analysis. Type of series: functional.
The nature of series [6]: Photorelease activity in PBS at pH 7.4 assessed as wintergreen release at 50 uM in presence of CT-DNA illuminated with 3.1 J/cm^2 480 nm illumination for 20 mins by RP-HPLC analysis. In kind it is functional. In outline:
(§1)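 Samples at 50 μM in PBS pH 7.4 were either kept 3 h at 37 °C in the dark or illuminated 20 min at 480 nm (450–495 nm filter, 3.1 J cm⁻²). Analysed by RP-HPLC on a C18 analytical column with absorbance at 345 nm; retention times recorded. n = 2 independent samples.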

The nature of series [7]: Drug localization in mitochondria of human MCF7 cells assessed as increase in bright green fluorescence of wintergreen excitation at 2 uM incubated for 1 hr in dark by Mitotracker green dye based analysis. In kind it is ADME. As to conditions: mcf7, 1 h.
For series [8], the system named is DNA. Nature of the series: Induction of DNA (unknown origin) damage in PBS at pH 7.4 assessed as double strand breaks by measuring elimination of intact DNA at 10 uM irradiated with 480 nm 2.3 J/cm^2 light for 15 mins with 8 J/cm^2 UV irradiation for 5 mins by ethidium bromide staining based agarose gel electrophoresis. In kind it is nucleic-acid assay. The conditions noted are these: time 20.0 min. In outline: (§2)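 Plasmid dsDNA (70 ng pCMV-PARP1-3xFlag-WT, 7146 bp) in PBS pH 7.4 with compound at 10 μM. Illumination: 480 nm for 15 min (2.3 J cm⁻²), then UV 365 nm lamp for 5 min (8.0 J cm⁻²). Samples denatured, run on 1% agarose gel with ethidium bromide. n = 2.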

The test system of another series is Calf thymus DNA. Nature of the series: Binding affinity to calf thymus DNA assessed as reduction in absorbance spectra at 20 uM by fluorescence based analysis. Type of series: nucleic-acid assay. The conditions noted are these: Bos taurus.
For series [9], the system named is DNA. As to the kind of experiment: Induction of DNA (unknown origin) damage in PBS at pH 7.4 assessed as double strand breaks by measuring production of small DNA fragments at 10 uM irradiated with 480 nm 2.3 J/cm^2 light for 15 mins with 8 J/cm^2 UV irradiation for 5 mins by ethidium bromide staining based agarose gel electrophoresis. Type of series: nucleic-acid assay. The conditions noted are these: time 20.0 min. In outline: as §2

The test system of series [10] is MCF7. As to the kind of experiment: Photocytotoxicity against human MCF7 cells cultured as […] spheroids assessed as tumor spheroid shrinkage at 10 uM incubated for 1 hr followed by washout and irradiation with 480 nm 2.3 J/cm^2 light for 15 mins with 8 J/cm^2 UV irradiation for 5 mins and incubated overnight by cell viability imaging kit based assay. In kind it is functional. In outline: (§3)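 MCF7 spheroids (~300 μm) grown in ultralow-attachment plates. Compound added to medium at 10 μM final for 1 h, then illuminated: 480 nm (15 min, 2.3 J cm⁻²), 480 nm plus UV (5 min, 8.0 J cm⁻²), or UV only. After overnight incubation, stained with a live/dead imaging kit; dead-cell green mean intensity and spheroid diameter assessed.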

Series [11] is described as follows: Photorelease activity in PBS at pH 7.4 assessed as 3-bromo-2-(4-carbamimidoylphenyl)-1H-indole-6-carboxamidine release by measuring time at when peak observed at 50 uM in presence of CT-DNA illuminated with 3.1 J/cm^2 480 nm illumination for 20 mins by RP-HPLC analysis. Type of series: functional. A digest of the protocol: as §1
Series [12] has as its system MCF7. Nature of the series: Photocytotoxicity against human MCF7 cells assessed as reduction in cell viability incubated for 1 hr under dark condition followed by washout and measured after 24 hrs by MTT assay. In kind it is functional. In outline:
(§4)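 Cells (MCF7, A549, HeLa) incubated 1 h with compound (BB probes 0–32 μM, Br-DAPI 0–64 μM) and washed once. Light arms: 480 nm (15 min, 2.3 J cm⁻²) with or without UV (5 min, 8.0 J cm⁻²), or UV only; dark controls unilluminated. Cells kept overnight in growth medium, then MTT read 24 h post-treatment. CC50 taken relative to untreated cells. n = 3.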

The nature of series [13]: Selectivity index, ratio of CC50 for photocytotoxicity against human MCF7 cells irradiated with 480 nm 2.3 J/cm^2 light to CC50 for photocytotoxicity against human MCF7 cells irradiated with 480 nm 2.3 J/cm^2 light and 8 J/cm^2 UV irradiation. In kind it is functional. In outline: as §4
Series [14] is described as follows: Stability of compound in human HeLa cells assessed as esterase-mediated 3-bromo-2-(4-carbamimidoylphenyl)-1H-indole-6-carboxamidine release by measuring cyan fluorescence at 2 uM incubated for 1 hr followed by compound washout and further incubated for 1 hr on heated microscopic stage by DAPI filter based fluorescence analysis. In kind it is ADME, cell-based. A digest of the protocol:
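Cells incubated with compound (2 μM) for 1 h, washed once with PBS, then kept a further 1 h in the dark on a heated microscope stage. Nuclear cyan fluorescence imaged with the DAPI filter set at 0 h and 2 h time points.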

Series [15] has as its system MCF7. As to the kind of experiment: Photocytotoxicity against human MCF7 cells cultured as […] spheroids assessed as cell death by measuring increase in green fluorescence at 10 uM incubated for 1 hr followed by washout and irradiation with 480 nm 2.3 J/cm^2 light for 15 mins with 8 J/cm^2 UV irradiation for 5 mins and incubated overnight by cell viability imaging kit based assay. In kind it is functional. A digest of the protocol:
as §3

Calls of active or inactive are those of the source. The rule behind the calls is not given here.

By CC50 is commonly meant the concentration that lowers cell viability or growth by half. As for `CC1=CC(C)=[N+]2C1=C(COC(=O)/N=C(\N)c1ccc3c(Br)c(-c4ccc(C(=N)N)cc4)[nH]c3c1)c1c(C)cc(C)n1[B-]2(C)C`, the Drug uptake result in series [1] and in [7] was “Active” throughout. For the same compound, the result (in the series with MCF7 [2]; in series [5]; with DNA [8]; with Calf thymus DNA; with DNA [9]; in the series on MCF7 [10]) was Active. Besides, the result in the series with MCF7 [15] was Active. In addition, the values for the Drug metabolism entry (in the series on MCF7 [3]; in series [4]; in series [6]) were “Metabolite_Detected”, “Metabolite detected” and “Metabolite not detected”, respectively. Also, the TIME in series [11] came to 0.533 h. Further, the CC50 in the series on MCF7 [12] was more than 10 µM. Besides, the Ratio in [13] is listed as 8.5. Moreover, the Stability entry in series [14] is on record as “Stable”.
